Assays:
Type in all cases: ADME, cell-based
Conditions in all cases: cos-7, 1 h
[1] = target: T1, Ectonucleoside triphosphate diphosphohydrolase 1 (Homo sapiens, UniProt P49961); assay: Drug metabolism assessed as human NTPDase-1-mediated compound hydrolysis expressed in African green monkey COS7 cells at 100 uM after 1 hr by HPLC analysis
T1 sequence (P49961 whole entry): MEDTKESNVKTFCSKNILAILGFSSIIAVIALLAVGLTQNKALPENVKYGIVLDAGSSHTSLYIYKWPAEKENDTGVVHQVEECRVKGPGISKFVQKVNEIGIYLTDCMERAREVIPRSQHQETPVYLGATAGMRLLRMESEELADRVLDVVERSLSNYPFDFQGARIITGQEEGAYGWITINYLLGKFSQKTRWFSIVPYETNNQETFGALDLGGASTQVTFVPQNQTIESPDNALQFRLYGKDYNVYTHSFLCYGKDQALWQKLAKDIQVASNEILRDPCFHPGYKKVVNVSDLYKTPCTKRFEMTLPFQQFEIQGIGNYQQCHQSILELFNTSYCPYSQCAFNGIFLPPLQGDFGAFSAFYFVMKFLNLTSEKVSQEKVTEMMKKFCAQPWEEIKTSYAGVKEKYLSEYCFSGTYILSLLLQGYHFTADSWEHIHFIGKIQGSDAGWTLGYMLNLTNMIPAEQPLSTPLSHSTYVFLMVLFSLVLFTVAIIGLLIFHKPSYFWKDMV
How it was run: (§1)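 Protein extracts are from COS-7 cells transiently transfected with human NTPDase1, 2, 3 or 8. The incubation uses Tris–Ringer buffer pH 7.3 at 37 °C with 3 min extract preincubation. Analogue is added alone at 100 μM final. […] Three experiments in triplicate.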

[2] = target: T2, Ectonucleotide pyrophosphatase/phosphodiesterase family member 1 (Homo sapiens, UniProt P22413); assay: Drug metabolism assessed as human NPP1-mediated compound hydrolysis expressed in African green monkey COS7 cells at 100 uM after 1 hr by HPLC analysis
T2 sequence (P22413 whole entry): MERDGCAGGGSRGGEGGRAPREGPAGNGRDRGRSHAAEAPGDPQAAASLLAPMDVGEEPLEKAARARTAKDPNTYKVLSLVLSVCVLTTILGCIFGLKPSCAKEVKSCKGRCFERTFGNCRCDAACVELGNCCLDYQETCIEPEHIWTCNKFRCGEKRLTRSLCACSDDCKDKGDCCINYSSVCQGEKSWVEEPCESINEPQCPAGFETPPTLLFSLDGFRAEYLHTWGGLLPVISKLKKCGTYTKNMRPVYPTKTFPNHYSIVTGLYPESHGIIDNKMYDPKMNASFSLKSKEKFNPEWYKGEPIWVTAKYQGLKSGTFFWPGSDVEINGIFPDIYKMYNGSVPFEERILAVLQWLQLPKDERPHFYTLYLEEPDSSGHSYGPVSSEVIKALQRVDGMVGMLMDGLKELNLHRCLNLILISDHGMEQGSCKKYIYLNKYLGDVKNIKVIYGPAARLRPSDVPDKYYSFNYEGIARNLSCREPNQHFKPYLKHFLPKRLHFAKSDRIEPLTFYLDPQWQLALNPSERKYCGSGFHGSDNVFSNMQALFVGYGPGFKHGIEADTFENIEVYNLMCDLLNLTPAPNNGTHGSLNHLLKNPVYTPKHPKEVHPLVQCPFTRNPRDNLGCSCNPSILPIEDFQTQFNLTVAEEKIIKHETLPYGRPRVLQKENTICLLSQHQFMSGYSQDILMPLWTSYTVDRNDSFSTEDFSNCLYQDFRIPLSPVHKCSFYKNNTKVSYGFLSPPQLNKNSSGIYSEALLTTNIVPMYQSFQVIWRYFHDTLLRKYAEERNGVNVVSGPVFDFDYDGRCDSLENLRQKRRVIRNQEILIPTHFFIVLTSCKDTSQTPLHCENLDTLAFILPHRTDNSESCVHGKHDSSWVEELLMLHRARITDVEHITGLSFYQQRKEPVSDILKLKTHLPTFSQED

[3] = target: T3, Ectonucleotide pyrophosphatase/phosphodiesterase family member 3 (Homo sapiens, UniProt O14638); assay: Drug metabolism assessed as human NPP3-mediated compound hydrolysis expressed in African green monkey COS7 cells at 100 uM after 1 hr by HPLC analysis
T3 sequence (O14638 whole entry): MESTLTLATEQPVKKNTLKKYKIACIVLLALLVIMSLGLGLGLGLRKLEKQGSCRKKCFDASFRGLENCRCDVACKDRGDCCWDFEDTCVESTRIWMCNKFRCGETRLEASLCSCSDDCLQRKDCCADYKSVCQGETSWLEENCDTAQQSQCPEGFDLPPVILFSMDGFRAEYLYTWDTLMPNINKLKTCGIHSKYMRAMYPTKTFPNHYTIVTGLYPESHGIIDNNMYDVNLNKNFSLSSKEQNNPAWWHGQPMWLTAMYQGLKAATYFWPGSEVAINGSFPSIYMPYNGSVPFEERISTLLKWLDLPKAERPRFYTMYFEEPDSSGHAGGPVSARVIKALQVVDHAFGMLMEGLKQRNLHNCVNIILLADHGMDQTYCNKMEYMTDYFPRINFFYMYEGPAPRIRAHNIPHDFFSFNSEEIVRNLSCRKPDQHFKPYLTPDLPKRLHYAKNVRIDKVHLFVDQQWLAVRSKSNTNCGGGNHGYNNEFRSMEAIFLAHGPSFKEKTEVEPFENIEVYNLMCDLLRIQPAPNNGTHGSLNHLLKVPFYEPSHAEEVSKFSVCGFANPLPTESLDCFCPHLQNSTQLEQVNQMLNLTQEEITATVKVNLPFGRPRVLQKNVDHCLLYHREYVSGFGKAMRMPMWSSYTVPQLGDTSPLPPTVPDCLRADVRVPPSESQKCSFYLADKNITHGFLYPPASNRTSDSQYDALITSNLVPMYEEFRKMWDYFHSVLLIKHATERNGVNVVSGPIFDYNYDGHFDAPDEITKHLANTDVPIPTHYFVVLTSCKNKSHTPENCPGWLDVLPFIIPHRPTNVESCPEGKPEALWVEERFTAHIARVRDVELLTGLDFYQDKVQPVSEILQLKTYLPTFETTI

[4] = target: T4, Ectonucleoside triphosphate diphosphohydrolase 3 (Homo sapiens, UniProt O75355); assay: Drug metabolism assessed as human NTPDase-3-mediated compound hydrolysis expressed in African green monkey COS7 cells at 100 uM after 1 hr by HPLC analysis; how it was run: as §1
T4 sequence (O75355 whole entry): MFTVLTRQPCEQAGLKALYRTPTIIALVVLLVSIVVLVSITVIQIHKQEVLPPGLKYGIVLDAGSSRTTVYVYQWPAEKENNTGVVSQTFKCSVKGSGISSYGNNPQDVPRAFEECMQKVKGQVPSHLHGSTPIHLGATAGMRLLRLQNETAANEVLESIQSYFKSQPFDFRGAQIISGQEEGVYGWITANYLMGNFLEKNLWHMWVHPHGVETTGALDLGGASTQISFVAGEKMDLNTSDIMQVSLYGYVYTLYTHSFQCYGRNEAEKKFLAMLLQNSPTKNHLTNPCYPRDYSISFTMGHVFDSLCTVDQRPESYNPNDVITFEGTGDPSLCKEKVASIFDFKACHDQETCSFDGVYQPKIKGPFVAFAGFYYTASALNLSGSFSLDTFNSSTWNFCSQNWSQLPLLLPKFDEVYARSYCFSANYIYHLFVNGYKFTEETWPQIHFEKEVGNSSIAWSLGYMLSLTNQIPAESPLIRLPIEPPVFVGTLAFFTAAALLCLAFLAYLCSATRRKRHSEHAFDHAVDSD

[5] = target: T5, Ectonucleoside triphosphate diphosphohydrolase 2 (Homo sapiens, UniProt Q9Y5L3); assay: Drug metabolism assessed as human NTPDase-2-mediated compound hydrolysis expressed in African green monkey COS7 cells at 100 uM after 1 hr by HPLC analysis; how it was run: as §1
T5 sequence (Q9Y5L3 whole entry): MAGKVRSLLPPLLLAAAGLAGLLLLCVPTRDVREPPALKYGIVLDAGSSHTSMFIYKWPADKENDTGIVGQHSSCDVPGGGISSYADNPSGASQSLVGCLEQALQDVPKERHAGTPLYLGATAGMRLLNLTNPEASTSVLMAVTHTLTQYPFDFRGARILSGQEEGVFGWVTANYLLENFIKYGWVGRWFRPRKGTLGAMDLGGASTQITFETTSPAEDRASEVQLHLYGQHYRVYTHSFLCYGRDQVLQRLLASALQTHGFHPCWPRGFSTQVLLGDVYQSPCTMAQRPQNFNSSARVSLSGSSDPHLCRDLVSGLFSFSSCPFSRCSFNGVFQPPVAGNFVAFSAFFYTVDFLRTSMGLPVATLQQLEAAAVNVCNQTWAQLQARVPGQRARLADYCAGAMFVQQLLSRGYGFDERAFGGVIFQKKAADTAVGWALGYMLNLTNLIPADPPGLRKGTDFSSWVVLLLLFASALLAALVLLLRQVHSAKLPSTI

Q: Which results are given for `Nc1ncnc2c1ncn2[C@@H]1O[C@H](COP(=O)(O)OP(=O)(O)OP(=O)(O)O)[C@@H](O)[C@H]1O` [ADENOSINE TRIPHOSPHATE]?
A: Drug metabolism [1]: 807 nmol/min/mg; Drug metabolism [2]: 67 nmol/min/mg; Drug metabolism [3]: 54 nmol/min/mg; Drug metabolism [4]: 240 nmol/min/mg; Drug metabolism [5]: 1051 nmol/min/mg
